Key:
Rattus norvegicus [1] = experiment: Effective dose for antiinflammatory activity in carrageenan paw edema assay in rats after oral administration; assay type: functional
In short: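 Male Wistar rats (120-150 g; 5-10 per dose) were dosed orally in 0.5% aqueous tragacanth. Edema was induced by subcutaneous injection of 1% aqueous carrageenan into the left hind paw.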

Mus musculus = species on record: Mus musculus; experiment: Effective dose for analgesic activity in mice; assay type: functional
In short: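 Female ddN mice (18-22 g; 5-15 per dose) received compound in 0.5% aqueous tragacanth. Writhing was induced by intraperitoneal 0.03% phenylquinone, and writhes were counted over 15 min. ED50 was calculated by Litchfield–Wilcoxon.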

[2] = Lethal dose determined in rats when administered perorally; assay type: toxicity, organism-based; conditions: rat, in vivo, po
In short: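 Male Wistar rats (150-230 g), dosed orally with compound dissolved or suspended in 0.5% aqueous tragacanth. LD50 taken from mortality over 7 days and calculated by the Litchfield-Wilcoxon method.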

Rattus norvegicus [3] = experiment: Compound was evaluated for the induction no of gastric ulcers in rats when administered perorally; assay type: functional, Stomach
In short: (§1)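 Male Wistar rats were fasted 24 h and given compound once orally in 0.5% aqueous tragacanth. Stomachs were removed 6 h later and examined macroscopically. UD50 (dose causing ulcers in 50% of rats) was taken from each compound's regression line.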

Rattus norvegicus [4] = experiment: Compound was evaluated for the induction of gastric ulcers in rats after oral administration; assay type: functional; conditions: Stomach; in short: as §1
Rattus norvegicus [5] = species on record: Rattus norvegicus; experiment: Analgesic activity measured as silver nitrate induced arthritic pain in rats; assay type: functional
In short: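 Pain in the arthritic rat paw was provoked with silver nitrate. Compounds were given in 0.5% aqueous tragacanth, and ED50 was calculated by the Litchfield–Wilcoxon method.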

Rattus norvegicus [6] = experiment: compound was evaluated for the induction no of gastric ulcers in rats when administered perorally; assay type: functional, Stomach; in short: as §1
Rattus norvegicus [7] = species on record: Rattus norvegicus; experiment: Antipyretic activity measured as yeast induced fever assay in rats; assay type: functional
In short: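 Male Wistar rats (350-500 g); hyperthermia induced by subcutaneous injection of 15% yeast suspension. Test compounds dissolved or suspended in 0.5% aqueous tragacanth and administered. ED50 calculated by the Litchfield–Wilcoxon method.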

SMILES | ED50 (Rattus norvegicus [1]) [mg/kg] | ED50 (Mus musculus) [mg/kg] | other results
O=C(O)Cc1ccc2c(c1)C(=O)Cc1cc(F)ccc1O2 | ≥ 80 | > 100 | 
O=C(O)Cc1ccc2c(c1)C=Cc1ccc(Cl)cc1O2 | 61.4 | 9.53 | 
O=C(O)Cc1ccc2c(c1)C(O)Cc1cc(F)ccc1O2 (stereo not given) | > 80 | > 100 | 
O=C(O)Cc1ccc2c(c1)Oc1ccccc1NC2=O | > 80 | > 100 | 
O=C(O)Cc1ccc2c(c1)C(O)Cc1cc(Cl)ccc1O2 (stereo not given) | > 80 | > 100 | 
O=C(O)Cc1ccc2c(c1)Oc1ccccc1CC2=O | 56.9 | ≥ 100 | 
Cc1ccc2c(c1)CC(=O)c1cc(C(C)C(=O)O)ccc1S2 (stereo not given) |  | 3.1 | LD50 [2]: > 100 mg/kg; UD50 (Rattus norvegicus [3]): 11.3 mg/kg
O=C(O)Cc1ccc2c(c1)C(O)Cc1ccccc1O2 (stereo not given) | 24.3 | 44.6 | 
Cc1ccc2c(c1)C=Cc1cc(CC(=O)O)ccc1O2 | > 80 | > 100 | 
O=C(O)Cc1ccc2c(c1)C(=O)Cc1cc(Cl)ccc1O2 | ≥ 80 | ≥ 100 | 
Cc1ccc2c(c1)CC(O)c1cc(CC(=O)O)ccc1O2 (stereo not given) | > 80 | > 100 | 
O=C(O)Cc1ccc2c(c1)C(=O)Cc1ccccc1O2 | 10.8 | 34.4 | 
CC(C(=O)O)c1ccc2c(c1)C(=O)Cc1ccccc1O2 (stereo not given) |  | 17.8 | 
CC(C(=O)O)c1ccc2c(c1)C(=O)Nc1ccccc1O2 (stereo not given) | > 80 | > 100 | 
O=C(O)Cc1ccc2c(c1)C=Cc1ccccc1O2 | 28.3 | > 100 | 
Cc1ccc2c(c1)CC(=O)c1cc(CC(=O)O)ccc1O2 |  | 13.8 | 

SMILES | ED50 (Rattus norvegicus [1]) [mg/kg] | ED50 (Mus musculus) [mg/kg] | other results
O=C(O)Cc1ccc2c(c1)C=Cc1cc(Cl)ccc1O2 | > 80 | > 100 | 
O=C(O)Cc1ccc2c(c1)C(=O)Cc1ccc(Cl)cc1O2 | ≥ 80 | > 100 | 
O=C(O)Cc1ccc2c(c1)C(=O)Nc1ccccc1O2 | > 80 | > 100 | 
CC(C(=O)O)c1ccc2c(c1)C(O)Cc1ccccc1O2 (stereo not given) | > 80 | > 100 | 
O=C(O)Cc1ccc2c(c1)Oc1ccccc1CC2O (stereo not given) | > 80 | > 100 | 
Cc1ccc2c(c1)C=Cc1cc(C(C)C(=O)O)ccc1S2 (stereo not given) | > 80 | > 100 | 
O=C(O)Cc1ccc2c(c1)C(O)Cc1ccc(Cl)cc1O2 (stereo not given) | > 80 | > 100 | 
O=C(O)Cc1ccc2c(c1)C=Cc1cc(F)ccc1O2 | > 80 | > 100 | 
O=C(O)Cc1ccc2c(c1)Oc1ccccc1C=C2 | > 80 | > 100 | 
CC(C(=O)O)c1ccc2c(c1)C=Cc1ccccc1O2 (stereo not given) | ≥ 80 | > 100 | 
Cc1ccc2c(c1)C=Cc1cc(C(C)C(=O)O)ccc1O2 (stereo not given) | > 80 | > 100 | 
Cc1ccc2c(c1)CC(O)c1cc(C(C)C(=O)O)ccc1S2 (stereo not given) | > 80 | > 100 | 
Cc1ccc2c(c1)CC(O)c1cc(C(C)C(=O)O)ccc1O2 (stereo not given) | > 80 | > 100 | 
Cc1ccc2c(c1)CC(=O)c1cc(C(C)C(=O)O)ccc1O2 (stereo not given) [BERMOPROFEN] |  | 6.51 | LD50 [2]: 147 mg/kg; ED50 (Rattus norvegicus [4]): 13.8 mg/kg
COc1ccc2c(c1)c(CC(=O)O)c(C)n2C(=O)c1ccc(Cl)cc1 [INDOMETHACIN] |  | 0.62 | LD50 [2]: 18.5 mg/kg; ED50 (Rattus norvegicus [5]): 4.3 mg/kg; UD50 (Rattus norvegicus [6]): 8 mg/kg; ED50 (Rattus norvegicus [7]): 0.22 mg/kg

Source: ChEMBL document CHEMBL1122130, “Nonsteroidal antiinflammatory agents. 1. 10,11-Dihydro-11-oxodibenz[b, f]oxepinacetic acids and related compounds” (J Med Chem, 1982)
